Test results taken from ChEMBL document CHEMBL1156763, “1,8-Naphthyridines VIII. Novel 5-aminoimidazo[1,2-a] [1,8]naphthyridine-6-carboxamide and 5-amino[1,2,4]triazolo[4,3-a] [1,8]naphthyridine-6-carboxamide derivatives showing potent analgesic or anti-inflammatory activity, respectively, and completely devoid of acute gastrolesivity” (Eur J Med Chem, 2010).

Key:
Rattus norvegicus [1] = assay: Antiinflammatory activity against carrageenan-induced paw edema in Wistar rat assessed as inhibition of hind paw edema at 12.5 mg/kg, po administered 1 hr prior to carrageenan challenge measured after 3 hrs relative to control; type: functional
How it was run: (§1)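 Wistar rats of either sex (250–300 g), fasted overnight, gavaged with compound in 0.5% methylcellulose. 1 h later, 0.1 mL 1% carrageenan injected subcutaneously into the plantar hind paw. Paw volume read by plethysmometer right after injection and 3 h later. Control edema set as 100, % inhibition from swelling difference. Groups of 8–10; Student's t-test.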

Rattus norvegicus [2] = assay: Antiinflammatory activity against carrageenan-induced paw edema in Wistar rat assessed as inhibition of hind paw edema at 100 mg/kg, po administered 1 hr prior to carrageenan challenge measured after 3 hrs relative to control; type: functional; how it was run: as §1
Rattus norvegicus [3] = assay: Antiinflammatory activity against carrageenan-induced paw edema in Wistar rat assessed as inhibition of hind paw edema at 6.25 mg/kg, po administered 1 hr prior to carrageenan challenge measured after 3 hrs relative to control; type: functional; how it was run: as §1
Mus musculus [4] = assay: Analgesic activity in Swiss mouse assessed as inhibition of acetic acid-induced writhing response at 50 mg/kg, po administered 1 hr before acetic acid challenge measured for 30 mins relative to control; type: functional
How it was run: (§2)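 Mice of either sex (25–35 g), fasted overnight, dosed by oral gavage with test agent suspended in 0.5% methylcellulose; controls got vehicle alone. Each hind-limb full extension counted as a writhe over 30 min after the noxious agent. % inhibition from treated vs control writhing; groups of 8–10; Student's t-test. Dosing starts at 100 mg/kg, then halved stepwise.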

Rattus norvegicus [5] = assay: Antiinflammatory activity against carrageenan-induced paw edema in Wistar rat assessed as inhibition of hind paw edema at 50 mg/kg, po administered 1 hr prior to carrageenan challenge measured after 3 hrs relative to control; type: functional; how it was run: as §1
Mus musculus [6] = assay: Analgesic activity in Swiss mouse assessed as inhibition of acetic acid-induced writhing response at 25 mg/kg, po administered 1 hr before acetic acid challenge measured for 30 mins relative to control; type: functional; how it was run: as §2
Rattus norvegicus [7] = assay: Antiinflammatory activity against carrageenan-induced paw edema in Wistar rat assessed as inhibition of hind paw edema at 25 mg/kg, po administered 1 hr prior to carrageenan challenge measured after 3 hrs relative to control; type: functional; how it was run: as §1
Mus musculus [8] = assay: Analgesic activity in Swiss mouse assessed as inhibition of acetic acid-induced writhing response at 100 mg/kg, po administered 1 hr before acetic acid challenge measured for 30 mins relative to control; type: functional; how it was run: as §2
Rattus norvegicus [9] = assay: Acute gastrolesivity in Wistar rat assessed as appearance of gastric damage at 200 mg/kg, po after 5 hrs; type: toxicity, organism-based, Stomach; parameters: dose 200 mg/kg, route oral; conditions: in vivo
How it was run: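 Wistar rats (250–300 g), either sex, fasted overnight; compound suspended in 0.5% methylcellulose, single oral gavage at 200 mg kg^-1 (1 mL 100 g^-1). Stomachs excised 5 h later, fixed in 2% formalin, opened along greater curvature, examined by stereomicroscope by blinded observer. Reported as number of animals with gastric damage over treated animals (eight per group).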

Mus musculus [10] = assay: Sedative activity in Swiss mouse assessed as inhibition of spontaneous locomotor activity at 50 mg/kg, po dose measured for every 5 mins up to 90 mins; type: organism-based; parameters: dose 50 mg/kg, route oral
How it was run: (§3)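 Overnight-fasted mice given compound (0.5% methylcellulose) or vehicle by oral gavage, then housed singly in an activity cage. Locomotion auto-recorded in 5-min intervals for 90 min; pulses of the final 30 min scored. % inhibition versus controls; runs between 9.00 and 13.00; groups of 8–10; Student's t-test.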

Mus musculus [11] = assay: Analgesic activity in Swiss mouse assessed as inhibition of acetic acid-induced writhing response at 12.5 mg/kg, po administered 1 hr before acetic acid challenge measured for 30 mins relative to control; type: functional; how it was run: as §2
Mus musculus [12] = assay: Analgesic activity in Swiss mouse assessed as inhibition of acetic acid-induced writhing response at 6.25 mg/kg, po administered 1 hr before acetic acid challenge measured for 30 mins relative to control; type: functional; how it was run: as §2
Mus musculus [13] = assay: Analgesic activity in Swiss mouse assessed as inhibition of acetic acid-induced writhing response at 3.12 mg/kg, po administered 1 hr before acetic acid challenge measured for 30 mins relative to control; type: functional
Mus musculus [14] = assay: Analgesic activity in Swiss mouse assessed as inhibition of acetic acid-induced writhing response at 1.6 mg/kg, po administered 1 hr before acetic acid challenge measured for 30 mins relative to control; type: functional
Mus musculus [15] = assay: Sedative activity in Swiss mouse assessed as inhibition of spontaneous locomotor activity at 100 mg/kg, po dose measured for every 5 mins up to 90 mins; type: organism-based; parameters: dose 100 mg/kg, route oral; how it was run: as §3

Molecule `CCN(CC)C(=O)c1c(N(C)CC)c2cccnc2n2c(C(C)C)nnc12` has an inhibition in vivo at 12.5 mg/kg (Rattus norvegicus [1]) of 51%, an inhibition in vivo at 100 mg/kg (Rattus norvegicus [2]) of 71% and an inhibition in vivo at 6.25 mg/kg (Rattus norvegicus [3]) of 42%. The inhibition in vivo at 50 mg/kg (Mus musculus [4]) was 59%, the inhibition in vivo at 50 mg/kg (Rattus norvegicus [5]) was 67% and the inhibition in vivo at 25 mg/kg (Mus musculus [6]) was 17%. The inhibition in vivo at 25 mg/kg (Rattus norvegicus [7]) was 65%, the inhibition in vivo at 100 mg/kg (Mus musculus [8]) was 81% and the Activity (Rattus norvegicus [9]) was “Non-toxic”. It also gave an inhibition at 50 mg/kg (Mus musculus [10]) of 22%.

Work on `CCN(CC)C(=O)c1c(NC(C)C)c2cccnc2n2c(C(C)C)nnc12` yielded an inhibition in vivo at 12.5 mg/kg (Rattus norvegicus [1]) of 68%, an inhibition in vivo at 100 mg/kg (Rattus norvegicus [2]) of 81% and an inhibition in vivo at 12.5 mg/kg (Mus musculus [11]) of 0%. It also gave an inhibition in vivo at 50 mg/kg (Mus musculus [4]) of 54%, an inhibition in vivo at 50 mg/kg (Rattus norvegicus [5]) of 75% and an inhibition in vivo at 25 mg/kg (Mus musculus [6]) of 33%. For the same molecule, the inhibition in vivo at 25 mg/kg (Rattus norvegicus [7]) was 75%, the inhibition in vivo at 100 mg/kg (Mus musculus [8]) was 83% and the Activity (Rattus norvegicus [9]) was “Non-toxic”. The inhibition at 50 mg/kg (Mus musculus [10]) was 64%.

`CCN(CC)C(=O)c1c(NCC(C)C)c2cccnc2n2c(C(C)C)nnc12` showed an inhibition in vivo at 12.5 mg/kg (Rattus norvegicus [1]) of 50%, an inhibition in vivo at 100 mg/kg (Rattus norvegicus [2]) of 70% and an inhibition in vivo at 6.25 mg/kg (Rattus norvegicus [3]) of 27%. The inhibition in vivo at 50 mg/kg (Mus musculus [4]) was 33%, the inhibition in vivo at 50 mg/kg (Rattus norvegicus [5]) was 66% and the inhibition in vivo at 25 mg/kg (Rattus norvegicus [7]) was 61%. The inhibition in vivo at 100 mg/kg (Mus musculus [8]) was 100% and the Activity (Rattus norvegicus [9]) was “Non-toxic”.

With `CCC(CC)Nc1c(C(=O)N(CC)CC)c2nnc(C(C)C)n2c2ncccc12` the inhibition in vivo at 12.5 mg/kg (Rattus norvegicus [1]) was 45%, the inhibition in vivo at 100 mg/kg (Rattus norvegicus [2]) was 50% and the inhibition in vivo at 6.25 mg/kg (Rattus norvegicus [3]) was 11%. It also gave an inhibition in vivo at 12.5 mg/kg (Mus musculus [11]) of 49%, an inhibition in vivo at 50 mg/kg (Mus musculus [4]) of 75% and an inhibition in vivo at 50 mg/kg (Rattus norvegicus [5]) of 47%. For the same molecule, the inhibition in vivo at 25 mg/kg (Mus musculus [6]) was 58%, the inhibition in vivo at 25 mg/kg (Rattus norvegicus [7]) was 47% and the inhibition in vivo at 100 mg/kg (Mus musculus [8]) was 91%. The Activity (Rattus norvegicus [9]) was “Non-toxic”, the inhibition at 50 mg/kg (Mus musculus [10]) was 84% and the inhibition in vivo at 6.25 mg/kg (Mus musculus [12]) was 36%.

Work on `CCN(CC)C(=O)c1c(N2CCN(C)CC2)c2cccnc2n2c(C(C)C)nnc12` yielded an inhibition in vivo at 12.5 mg/kg (Mus musculus [11]) of 92%, an inhibition in vivo at 50 mg/kg (Mus musculus [4]) of 85% and an inhibition in vivo at 25 mg/kg (Mus musculus [6]) of 90%. It also gave an inhibition in vivo at 100 mg/kg (Mus musculus [8]) of 88%, an inhibition in vivo at 3.12 mg/kg (Mus musculus [13]) of 85% and an inhibition in vivo at 1.6 mg/kg (Mus musculus [14]) of 39%. For the same molecule, the Activity (Rattus norvegicus [9]) was “Non-toxic”, the inhibition at 50 mg/kg (Mus musculus [10]) was 100% and the inhibition in vivo at 6.25 mg/kg (Mus musculus [12]) was 83%.

With `CCN1CCN(c2c(C(=O)N(CC)CC)c3ncc(C)n3c3ncccc23)CC1` the inhibition in vivo at 100 mg/kg (Rattus norvegicus [2]) was 10%, the inhibition in vivo at 12.5 mg/kg (Mus musculus [11]) was 0% and the inhibition in vivo at 50 mg/kg (Mus musculus [4]) was 48%. The inhibition in vivo at 25 mg/kg (Mus musculus [6]) was 54%, the inhibition in vivo at 100 mg/kg (Mus musculus [8]) was 83% and the Activity (Rattus norvegicus [9]) was “Non-toxic”. For the same molecule, the inhibition at 100 mg/kg (Mus musculus [15]) was 63% and the inhibition at 50 mg/kg (Mus musculus [10]) was 46%.

`CCc1nnc2c(C(=O)N(CC)CC)c(N(C)CC(C)C)c3cccnc3n12` was tested, and the inhibition in vivo at 12.5 mg/kg (Rattus norvegicus [1]) was 8%, the inhibition in vivo at 100 mg/kg (Rattus norvegicus [2]) was 39% and the inhibition in vivo at 50 mg/kg (Mus musculus [4]) was 26%. For the same molecule, the inhibition in vivo at 50 mg/kg (Rattus norvegicus [5]) was 42%, the inhibition in vivo at 25 mg/kg (Rattus norvegicus [7]) was 28% and the inhibition in vivo at 100 mg/kg (Mus musculus [8]) was 92%. The Activity (Rattus norvegicus [9]) was “Non-toxic” and the inhibition at 100 mg/kg (Mus musculus [15]) was 60%.

Molecule `CCN(CC)C(=O)c1c(N2CCN(CCO)CC2)c2cccnc2n2ccnc12` has an inhibition in vivo at 100 mg/kg (Rattus norvegicus [2]) of 0%, an inhibition in vivo at 50 mg/kg (Mus musculus [4]) of 12% and an inhibition in vivo at 100 mg/kg (Mus musculus [8]) of 41%. For the same molecule, the Activity (Rattus norvegicus [9]) was “Non-toxic” and the inhibition at 100 mg/kg (Mus musculus [15]) was 39%.

`CCN(C)C(=O)c1c(NC(C)C)c2cccnc2n2c(C(C)C)nnc12` gave an inhibition in vivo at 100 mg/kg (Rattus norvegicus [2]) of 46%, an inhibition in vivo at 50 mg/kg (Mus musculus [4]) of 0% and an inhibition in vivo at 50 mg/kg (Rattus norvegicus [5]) of 0%. For the same molecule, the inhibition in vivo at 100 mg/kg (Mus musculus [8]) was 82%, the Activity (Rattus norvegicus [9]) was “Non-toxic” and the inhibition at 100 mg/kg (Mus musculus [15]) was 96%.

Work on `CCN(CC)C(=O)c1c(N2CCN(C)CC2)c2cccnc2n2c(C)cnc12` yielded an inhibition in vivo at 100 mg/kg (Rattus norvegicus [2]) of 0%, an inhibition in vivo at 12.5 mg/kg (Mus musculus [11]) of 21% and an inhibition in vivo at 50 mg/kg (Mus musculus [4]) of 86%. The inhibition in vivo at 25 mg/kg (Mus musculus [6]) was 83%, the inhibition in vivo at 100 mg/kg (Mus musculus [8]) was 85% and the Activity (Rattus norvegicus [9]) was “Non-toxic”. It also gave an inhibition at 100 mg/kg (Mus musculus [15]) of 80% and an inhibition at 50 mg/kg (Mus musculus [10]) of 20%.

With `C=CCNc1c(C(=O)N(CC)CC)c2nnc(C(C)C)n2c2ncccc12` the inhibition in vivo at 12.5 mg/kg (Rattus norvegicus [1]) was 32%, the inhibition in vivo at 100 mg/kg (Rattus norvegicus [2]) was 60% and the inhibition in vivo at 6.25 mg/kg (Rattus norvegicus [3]) was 25%. For the same molecule, the inhibition in vivo at 50 mg/kg (Mus musculus [4]) was 28%, the inhibition in vivo at 50 mg/kg (Rattus norvegicus [5]) was 49% and the inhibition in vivo at 25 mg/kg (Rattus norvegicus [7]) was 52%. The inhibition in vivo at 100 mg/kg (Mus musculus [8]) was 79%, the Activity (Rattus norvegicus [9]) was “Non-toxic” and the inhibition at 100 mg/kg (Mus musculus [15]) was 64%.

Molecule `CCN(CC)C(=O)c1c(N2CCN(c3ccccc3OC)CC2)c2cccnc2n2ccnc12` has an inhibition in vivo at 100 mg/kg (Rattus norvegicus [2]) of 16%, an inhibition in vivo at 50 mg/kg (Mus musculus [4]) of 0% and an inhibition in vivo at 100 mg/kg (Mus musculus [8]) of 63%. The Activity (Rattus norvegicus [9]) was “Non-toxic” and the inhibition at 100 mg/kg (Mus musculus [15]) was 86%.
